In brackets after ≈: the same amount, converted by molar mass. Each block holds one compound with its values, some of them ahead of it. Activity calls are given as the source filed them. How the calls were made is not given here. Residues, ends and D or L forms follow the SMILES beside them. *: point of attachment. Boc = CC(C)(C)OC(=O)*
How the values were obtained:
[1] = test system: Aspergillus fumigatus; assay: Antifungal activity against Aspergillus fumigatus assessed as growth inhibition; assay type: functional, organism-based
[2] = test system: KB; assay: Cytotoxicity against human KB cells assessed as cell viability after 48 hrs by neutral red uptake assay; assay type: cell-based
Outline: (§1)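 Neutral red uptake assay on human cancer lines (SK-MEL, KB, BT-549, SK-OV-3) and noncancerous mammalian cells (VERO, LLC-PK1). Highest tested concentration was 10 µg/mL.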

[3] = test system: LLC-PK1; assay: Cytotoxicity against pig LLC-PK1 cells assessed as cell viability after 48 hrs by neutral red uptake assay; assay type: cell-based, Sus scrofa; details: llc-pk1, 48 h; outline: as §1
[4] = test system: Candida albicans; assay: Antifungal activity against Candida albicans assessed as growth inhibition; assay type: functional, organism-based
[5] = test system: SK-MEL; assay: Cytotoxicity against human SK-MEL cells assessed as cell viability after 48 hrs by neutral red uptake assay; assay type: cell-based; outline: as §1
[6] = test system: Pichia kudriavzevii; assay: Antifungal activity against Candida krusei assessed as growth inhibition; assay type: functional, organism-based
[7] = test system: BT-549; assay: Cytotoxicity against human BT549 cells assessed as cell viability after 48 hrs by neutral red uptake assay; assay type: cell-based; details: bt-549, 48 h; outline: as §1
[8] = test system: Nakaseomyces glabratus; assay: Antifungal activity against Candida glabrata assessed as growth inhibition; assay type: functional, organism-based
[9] = test system: Vero; assay: Cytotoxicity against african green monkey Vero cells assessed as cell viability after 48 hrs by neutral red uptake assay; assay type: cell-based; details: chlorocebus sabaeus; outline: as §1
[10] = test system: Cryptococcus neoformans; assay: Antifungal activity against Cryptococcus neoformans ATCC 90113 assessed as growth inhibition after 70-74 hrs by CLSI method; assay type: functional, organism-based
[11] = test system: Escherichia coli; assay: Antibacterial activity against Escherichia coli ATCC 35218 assessed as growth inhibition after 16-20 hrs by CLSI method; assay type: functional, organism-based
[12] = test system: SK-OV-3; assay: Cytotoxicity against human SKOV3 cells assessed as cell viability after 48 hrs by neutral red uptake assay; assay type: cell-based; details: sk-ov-3, 48 h; outline: as §1
[13] = Cryptococcus neoformans, ATCC 90113
[14] = Cryptococcus neoformans, ATCC 90113, read-out: IC50

Compound: COc1ccc(-c2nc(C[C@H](NC(=O)[C@H](Cc3c[nH]c4ccccc34)NC(=O)OC(C)(C)C)C(=O)NCc3ccccc3)c[nH]2)cc1
growth inhibition (GI) [1]: inactive | Activity [2]: > 10 µg/mL | Activity [3]: > 10 µg/mL | growth inhibition (GI) [4]: inactive | Activity [5]: > 10 µg/mL | growth inhibition (GI) [6]: inactive | Activity [7]: > 10 µg/mL | growth inhibition (GI) [8]: inactive | Activity [9]: > 10 µg/mL | IC50 [10]: Not Active | MFC [10]: inactive | MIC [10]: inactive | growth inhibition (GI) [11]: inactive | Activity [12]: > 10 µg/mL

Compound: COc1ccc(-c2nc(C[C@H](NC(=O)[C@@H](N)Cc3c[nH]c4ccccc34)C(=O)NCc3ccccc3)c[nH]2)cc1
growth inhibition (GI) [1]: inactive | Activity [2]: > 10 µg/mL | Activity [3]: > 10 µg/mL | growth inhibition (GI) [4]: inactive | Activity [5]: > 10 µg/mL | growth inhibition (GI) [6]: inactive | Activity [7]: > 10 µg/mL | growth inhibition (GI) [8]: inactive | Activity [9]: > 10 µg/mL | MFC [10]: inactive | MIC [10, 13]: 10 µg/mL (≈ 18.6 µM) | IC50 [10, 14]: 10.8 µg/mL (≈ 20.2 µM) | growth inhibition (GI) [11]: inactive | Activity [12]: > 10 µg/mL

Compound: COC(=O)[C@H](Cc1c[nH]cn1)NC(=O)[C@@H](N)Cc1c[nH]c2ccccc12 (H-Trp-His-OMe)
growth inhibition (GI) [1]: inactive | Activity [2]: > 10 µg/mL | Activity [3]: > 10 µg/mL | growth inhibition (GI) [4]: inactive | Activity [5]: > 10 µg/mL | growth inhibition (GI) [6]: inactive | Activity [7]: > 10 µg/mL | growth inhibition (GI) [8]: inactive | Activity [9]: > 10 µg/mL | IC50 [10]: Not Active | MFC [10]: inactive | MIC [10]: inactive | growth inhibition (GI) [11]: inactive | Activity [12]: > 10 µg/mL

Compound: COC(=O)[C@H](Cc1c[nH]c(-c2ccc(C)cc2)n1)NC(=O)[C@H](Cc1c[nH]c2ccccc12)NC(=O)OC(C)(C)C
growth inhibition (GI) [1]: inactive | Activity [2]: > 10 µg/mL | Activity [3]: > 10 µg/mL | growth inhibition (GI) [4]: inactive | Activity [5]: > 10 µg/mL | growth inhibition (GI) [6]: inactive | Activity [7]: > 10 µg/mL | growth inhibition (GI) [8]: inactive | Activity [9]: > 10 µg/mL | IC50 [10]: Not Active | MFC [10]: inactive | MIC [10]: inactive | growth inhibition (GI) [11]: inactive | Activity [12]: > 10 µg/mL

Compound: COC(=O)[C@H](Cc1c[nH]c(-c2cccc3ccccc23)n1)NC(=O)[C@H](Cc1c[nH]c2ccccc12)NC(=O)OC(C)(C)C
growth inhibition (GI) [1]: inactive | Activity [2]: > 10 µg/mL | Activity [3]: > 10 µg/mL | growth inhibition (GI) [4]: inactive | Activity [5]: > 10 µg/mL | growth inhibition (GI) [6]: inactive | Activity [7]: > 10 µg/mL | growth inhibition (GI) [8]: inactive | Activity [9]: > 10 µg/mL | IC50 [10]: Not Active | MFC [10]: inactive | MIC [10]: inactive | growth inhibition (GI) [11]: inactive | Activity [12]: > 10 µg/mL

Compound: COC(=O)[C@H](Cc1c[nH]cn1)NC(=O)[C@H](Cc1c[nH]c2ccccc12)NC(=O)OC(C)(C)C (Boc-Trp-His-OMe)
growth inhibition (GI) [1]: inactive | Activity [2]: > 10 µg/mL | Activity [3]: > 10 µg/mL | growth inhibition (GI) [4]: inactive | Activity [5]: > 10 µg/mL | growth inhibition (GI) [6]: inactive | Activity [7]: > 10 µg/mL | growth inhibition (GI) [8]: inactive | Activity [9]: > 10 µg/mL | IC50 [10]: Not Active | MFC [10]: inactive | MIC [10]: inactive | growth inhibition (GI) [11]: inactive | Activity [12]: > 10 µg/mL

Continued, in another order:

MIC [10]: inactive
Compound: COc1ccc(-c2nc(C[C@H](N)C(=O)N[C@@H](CCCNC(=N)N)C(=O)NCc3ccccc3)c[nH]2)cc1
growth inhibition (GI) [1]: inactive | Activity [2]: > 10 µg/mL | Activity [3]: > 10 µg/mL | growth inhibition (GI) [4]: inactive | Activity [5]: > 10 µg/mL | growth inhibition (GI) [6]: inactive | Activity [7]: > 10 µg/mL | growth inhibition (GI) [8]: inactive | Activity [9]: > 10 µg/mL | IC50 [10]: Not Active | MFC [10]: inactive | growth inhibition (GI) [11]: inactive | Activity [12]: > 10 µg/mL

MIC [10]: inactive
Compound: COC(=O)[C@H](CCCNC(=N)N)NC(=O)[C@@H](N)Cc1c[nH]c(-c2ccc(OC)cc2)n1
growth inhibition (GI) [1]: inactive | Activity [2]: > 10 µg/mL | Activity [3]: > 10 µg/mL | growth inhibition (GI) [4]: inactive | Activity [5]: > 10 µg/mL | growth inhibition (GI) [6]: inactive | Activity [7]: > 10 µg/mL | growth inhibition (GI) [8]: inactive | Activity [9]: > 10 µg/mL | IC50 [10]: Not Active | MFC [10]: inactive | growth inhibition (GI) [11]: inactive | Activity [12]: > 10 µg/mL

MIC [10]: inactive
Compound: COC(=O)[C@H](CCCNC(=N)N)NC(=O)[C@H](Cc1c[nH]cn1)NC(=O)OC(C)(C)C (Boc-His-Arg-OMe)
growth inhibition (GI) [1]: inactive | Activity [2]: > 10 µg/mL | Activity [3]: > 10 µg/mL | growth inhibition (GI) [4]: inactive | Activity [5]: > 10 µg/mL | growth inhibition (GI) [6]: inactive | Activity [7]: > 10 µg/mL | growth inhibition (GI) [8]: inactive | Activity [9]: > 10 µg/mL | IC50 [10]: Not Active | MFC [10]: inactive | growth inhibition (GI) [11]: inactive | Activity [12]: > 10 µg/mL

MIC [10]: inactive
Compound: COC(=O)[C@H](CCCNC(=N)N)NC(=O)[C@@H](N)Cc1c[nH]c(-c2ccccc2)n1
growth inhibition (GI) [1]: inactive | Activity [2]: > 10 µg/mL | Activity [3]: > 10 µg/mL | growth inhibition (GI) [4]: inactive | Activity [5]: > 10 µg/mL | growth inhibition (GI) [6]: inactive | Activity [7]: > 10 µg/mL | growth inhibition (GI) [8]: inactive | Activity [9]: > 10 µg/mL | MFC [10]: inactive | IC50 [10, 14]: 10.6 µg/mL (≈ 26.3 µM) | growth inhibition (GI) [11]: inactive | Activity [12]: > 10 µg/mL

MIC [10, 13]: 20 µg/mL (≈ 43.7 µM)
Compound: COC(=O)[C@H](CCCNC(=N)N)NC(=O)[C@@H](N)Cc1c[nH]c(-c2ccc(C(C)(C)C)cc2)n1
growth inhibition (GI) [1]: inactive | Activity [2]: > 10 µg/mL | Activity [3]: > 10 µg/mL | growth inhibition (GI) [4]: inactive | Activity [5]: > 10 µg/mL | growth inhibition (GI) [6]: inactive | Activity [7]: > 10 µg/mL | growth inhibition (GI) [8]: inactive | Activity [9]: > 10 µg/mL | MFC [10, 13]: 20 µg/mL (≈ 43.7 µM) | IC50 [10, 14]: 10.2 µg/mL (≈ 22.2 µM) | growth inhibition (GI) [11]: inactive | Activity [12]: > 10 µg/mL

From ChEMBL document CHEMBL3132745, “Synthesis and Antimicrobial Activities of His(2-aryl)-Arg and Trp-His(2-aryl) Classes of Dipeptidomimetics” (Medchemcomm, 2014)
